Screening data: PubChem, several laboratories
Rad51 HR inh – Rad51 (human) homologous recombination inhibition; 200,000 tested, 0.085% active; inhibition, % at 10 µM; hRad51 DNA strand exchange, fluorescence dequenching;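 active = inhibition above 40% at the single screening dose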;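 also: 0% = DMSO control wells and 100% = blanks with heterologous ssDNA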
Target sequence (Q06609 whole entry, looked up): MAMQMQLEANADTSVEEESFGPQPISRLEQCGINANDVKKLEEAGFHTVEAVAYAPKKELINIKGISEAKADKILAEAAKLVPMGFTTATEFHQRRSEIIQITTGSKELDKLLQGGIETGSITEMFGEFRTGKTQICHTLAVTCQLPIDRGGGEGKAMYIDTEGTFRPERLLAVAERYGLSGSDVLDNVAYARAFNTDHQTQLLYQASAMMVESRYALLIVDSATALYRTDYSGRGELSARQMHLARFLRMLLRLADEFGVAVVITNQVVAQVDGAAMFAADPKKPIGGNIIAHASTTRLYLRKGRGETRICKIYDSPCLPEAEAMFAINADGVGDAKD
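material = hRad51 filaments on single-stranded DNA | reagent = Donor/quencher-labelled 47-bp dsDNA substrate | compound = 10 µM final, single point | schedule = strand-exchange reaction 15 min at room temperature | measured by = fluorescein emission 520 nm, excitation 485 nm | read-out basis = % inhibition versus plate control and blank means | benchmarks = plate controls and plate blanks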
Cl transport mod – modulators of human KCC2 chloride dependent transport | 190,000 tested, 2.2% active | B-score of Tl+ flux slope (higher = more flux/activation; lower = inhibition) at 10 µM | KCC2 cells, thallium flux FluoZin-2 fluorescence | AID 1456;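 active = thallium flux slope and its plate-corrected score both differing from the plate sample mean at a set confidence after two filtering rounds, in either direction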;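 also: slope of fluorescence scaled to starting intensity during 10 to 20 s after thallium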
ROMK primary – human ROMK K+ channel modulation, primary screen | Tet-inducible ROMK, thallium flux fluorescence; actives lie on both sides | B-score at 10 µM | 130,000 tested, 2% active | AID 1918;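 active = signal ratio slope over the read window, or its plate-corrected B-score, at least 3 SD from the plate mean, either direction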;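 also: B-score of the F/F0 ratio slope over 7 to 12 s after thallium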
PKD1 kinase inh – inhibitors of human PKD1 kinase | Q15139 | 200,000 tested, 0.056% active | inhibition, % (no concentration beside the values) | PKD1 kinase fluorescence polarization assay; in the data active = inhibition above about 50%
* = called active by the depositor; . = no result shown. Only some compounds are listed: those with a hit (about 3% of all), similar ones and a draw of the others.

SMILES	Rad51 HR inh	Cl transport mod	ROMK primary	PKD1 kinase inh
O=C(/C=C/c1cccs1)N1CCN(c2ccc(O)cc2)CC1	40.6*	0.0658	-0.177	-0.2
CCCN1C(=O)/C(=C/c2ccc(C)s2)NC1=S	-6.6	39.8*	5.52*	6.4
Cc1noc(C)c1CSc1nc2ccccc2nc1NS(=O)(=O)c1ccc(Cl)cc1	2.1	.	-3.13*	2.6
COc1cc2c3c(c1)C(C)=CC(C)(C)N3C(=O)C2=O	9.7	-0.0312	2.22	-0.8
COc1ccc(/C=C/c2ccncc2)cc1	10.1	0.479	.	-10.0
COc1cc(O)cc2c1[C@@H]1Oc3c(ccc(O)c3CC=C(C)C)[C@@H]1CO2	1.6	.	.	.
S=c1[nH]nc(COc2ccccc2)n1/N=C/c1ccncc1	11.4	-0.514	.	4.0
c1ccc(Cn2ncc3c(N4CCCCC4)ncnc32)cc1	-7.8	-4.08*	.	4.7
O=C(N/N=C/c1ccc(-c2cccc(C(F)(F)F)c2)o1)c1ccccc1Br	-9.4	.	.	5.4
CCCc1cc(-c2n[nH]c(=S)n2CC(C)C)cs1	10.3	15.6*	-0.672	-11.5
COC(=O)NNC(=O)COc1ccccc1C	5.0	-0.0373	1.02	-1.0
C=CCN(CC=C)C(=S)NC(=O)c1ccc(OC)c(Br)c1	-2.9	56.2*	.	-13.6
CCC(C)(C)c1ccc(OCCCC[n+]2ccccc2)c(C(C)(C)CC)c1	7.8	-0.0101	-3.69*	-6.4
COc1ccc(NC(=O)C(=O)NNC(=O)C(C)Oc2ccc(Cl)cc2Cl)cc1 (stereo not drawn)	-1.0	76.3*	4.79*	-4.7
CC(=O)Nc1ccc(SCC(=O)c2c(N)n(Cc3ccccc3)c(=O)n(C)c2=O)cc1	4.0	-3.05	0.453	.
N=c1n(Cc2ccccc2)c2ccccc2n1CC(O)COc1ccc(Cl)cc1Cl (stereo not drawn)	10.2	1.12	-1.65	3.8
CCCn1c(N)c(C(=O)COC(=O)c2c(C)noc2C)c(=O)n(C)c1=O	10.5	-0.871	0.424	-3.8
CCCCn1c(N)c(C(=S)NC(=O)CC(C)C)c(=O)n(C)c1=O	.	23.5*	.	-5.5
COc1cccc(NC(=O)c2cc(-c3cccnc3)nc3c(Cl)cccc23)c1	45.4*	.	.	6.5
O=C(O)c1ccccc1NC(=S)NC(=O)c1cccc2ccccc12	8.4	-0.182	0.512	-4.3
Oc1[nH]c2ccccc2c1N=NC(=S)NCC1CCCO1 (stereo not drawn)	3.2	4.17*	.	3.0
CC1(C)Cc2c(sc3[nH]c(=S)n(Cc4ccccc4)c(=O)c23)CO1	4.5	80.6*	.	-9.6
CCOC(=O)c1c(NC(=O)Cn2nc(C(F)(F)F)cc2C)sc(C)c1C	4.4	-0.225	.	14.0
O=[N+]([O-])c1ccc(S(=O)(=O)CC(CN2CCOCC2)N2CCOCC2)cc1 (stereo not drawn)	-1.6	.	-0.453	-4.9
CCOC(=S)NC(=O)c1sc2ccccc2c1Cl	-2.6	74.3*	.	-0.1
SMILES	Rad51 HR inh	Cl transport mod	ROMK primary	PKD1 kinase inh
Cc1ccc(C2=NN=C(NC(=O)CSc3nncn3C)SC2)cc1	-4.1	-1.06	0.194	-4.3
CC1=C/C(=N\NC(=S)Nc2cccnc2)CC(C)(C)C1	-8.9	15.6*	3.04*	1.1
Cc1ccc(-n2ncc3c(SCc4ccccc4)ncnc32)cc1	-10.6	22.3*	0.203	8.7
Cn1c(-c2sc3ccccc3c2Cl)n[nH]c1=S	2.3	12.7*	.	-3.6
Cc1nc(-c2cn[nH]c2-c2ccc(O)cc2O)cs1	-2.1	0.224	-3.09*	4.0
O=C(CSc1nnnn1-c1ccccc1)N1CCc2ccccc21	-6.0	-1.27	0.0017	-8.3
Cc1cc(C)c2nc(Cl)c(Cl)nc2c1	9.6	1.49	.	.
C=CCn1c(NS(=O)(=O)c2ccccc2)c(S(=O)(=O)c2ccc(C)cc2)c2nc3ccccc3nc21	5.4	-3.32	.	1.5
NS(=O)(=O)c1cccc(NC(=O)COC(=O)C2(c3cccc(F)c3)CCCC2)c1	.	-0.0962	.	3.1
COc1ccccc1N1CCN(C(=O)C2CC=CCC2C(=O)O)CC1 (stereo not drawn)	0.5	-3.57*	.	-4.6
O=C(Nc1nc2ccc(S(=O)(=O)N3CCCC3)cc2s1)c1ccccn1	2.1	1.39	0.464	-4.3
COc1ccc(/C(C)=N/NC(=O)C(NC(=O)c2ccccc2)c2n[nH]c(=O)c3ccccc23)c(OC)c1 (stereo not drawn)	13.0	-0.543	-0.74	.
CC(=O)Nc1cc(OC(C)=O)c2nonc2c1OC(C)=O	1.5	.	-4.24*	4.2
COc1ccc(Cn2c(=S)[nH]c3ccsc3c2=O)cc1	-1.4	26.4*	1.14	-9.2
CCOc1ccccc1NS(=O)(=O)c1cn(C)c(=O)n(C)c1=O	0.9	-1.17	-0.316	.
Cc1ccc(S(=O)(=O)NC(=O)c2cc(C)n(-c3ccc(N(C)C)cc3)c2C)cc1	1.6	0.182	.	-2.0
CN(c1ccccc1)S(=O)(=O)c1ccc(NC(=O)c2ccc(-c3ccccc3)cc2)cc1	-2.4	-0.266	.	-5.1
O=C(Cn1nc(Cc2ccncc2)c2ccccc2c1=O)N1CCc2ccccc2C1	.	-3.68*	.	0.1
COCCN(CCOC)c1ncc(Cl)c(C(=O)c2c(C)cc3ccccn23)n1	-8.7	-1.16	0.66	-3.0
COc1ccccc1NC(=O)C(=O)NNC(=O)c1ccco1	0.4	8.25*	1.81	-1.6
O=C(CNC(=S)NC(=O)c1cccs1)c1ccccc1	.	10.7*	-0.0127	-3.9
Cc1ccc(NC(=S)N/N=C/c2c(Cl)cccc2Cl)c(C)c1	8.5	53.3*	0.277	-1.2
O=C(NC(=S)Nc1cc([N+](=O)[O-])ccc1Cl)c1ccccc1	0.5	11.4*	1.41	-6.9
COc1ccc(CC(=O)NNC(=S)NCC2CC2)cc1OC	-31.3	-0.815	0.661	.
O=C(O)c1cc([N+](=O)[O-])ccc1N1CCCCC1	3.3	-0.621	0.171	-7.3
SMILES	Rad51 HR inh	Cl transport mod	ROMK primary	PKD1 kinase inh
CSC1=Nc2sc3c(c2C2=NCCN12)CC(C)(C)OC3	.	.	-0.73	.
NC(=O)N/N=C/c1ccc(-c2cccc(C(F)(F)F)c2)o1	-5.8	-0.0281	0.0547	-1.8
COc1ccc(C2=NOC(C)(c3nnc(Cc4ccccc4)o3)C2)cc1 (stereo not drawn)	9.6	.	.	.
N#Cc1c(-c2ccccc2)nc(SCC(=O)Nc2ccccc2)[nH]c1=O	.	-4.76*	0.676	-5.1
C/C(=N\O)C(=O)NCCCn1ccnc1	-7.9	0.516	2.14*	-13.3
CC1(C)Cc2c(C#N)c(NC3CCCCC3)nc(-c3ccco3)c2CO1	4.0	0.901	.	-6.6
Cc1ccc([N+](=O)[O-])cc1NC(=S)NC(=O)c1ccco1	-7.1	14.6*	.	0.7
CC(C)N1CCC(=NNC(=O)c2ccc(Br)o2)CC1	-6.3	-0.412	2.73*	11.8
CC(NC(=O)/C(=C/c1ccc(OC(F)F)cc1)c1ccccc1)c1ccccc1 (stereo not drawn)	2.6	-0.831	.	-2.2
Cc1cccc(C)c1NC1=NC(=S)N(c2ccccc2)C12CCOC(C)(C)C2 (stereo not drawn)	-2.0	-0.0058	0.215	0.3
COc1ccc(C(=O)NNC(=S)NC(=O)/C=C/c2cccs2)cc1	22.8	13*	3.74*	2.1
C/C(=N\NC(=S)Nc1cccc(C)c1)c1cccc(N)c1	-5.0	9.25*	.	5.1
CCn1c(SC(C)C(=O)O)nc2sc3c(c2c1=O)CCC3 (stereo not drawn)	-10.6	26.3*	1.71	6.5
COc1ccc(C2C(C(=O)NCCCN3CCOCC3)c3ccccc3C(=O)N2c2ccc(OC)cc2)cc1 (stereo not drawn)	0.5	0.857	-0.506	-6.8
